“Also recorded” adds a separate entry of the source.
Experiments:
[1] = test system: early liver stage parasites; conditions: cited from earlier work
[2] = biological target: T1, PfAtg8-PfAtg3 interaction (Plasmodium falciparum, UniProt Q8IJK2, C119S/C122S/C32I); assay: MMV SPR competition assay; type: binding, P. falciparum; conditions: read-out: inhibition of the PfAtg8-PfAtg3 interaction in primary SPR screen
T1 sequence (Q8IJK2 1-124 C32I/C119S/C122S): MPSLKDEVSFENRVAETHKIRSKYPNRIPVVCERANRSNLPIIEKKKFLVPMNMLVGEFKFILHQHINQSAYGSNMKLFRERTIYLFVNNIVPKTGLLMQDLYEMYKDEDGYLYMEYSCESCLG
T1 sequence (C0H519 1-313 partner): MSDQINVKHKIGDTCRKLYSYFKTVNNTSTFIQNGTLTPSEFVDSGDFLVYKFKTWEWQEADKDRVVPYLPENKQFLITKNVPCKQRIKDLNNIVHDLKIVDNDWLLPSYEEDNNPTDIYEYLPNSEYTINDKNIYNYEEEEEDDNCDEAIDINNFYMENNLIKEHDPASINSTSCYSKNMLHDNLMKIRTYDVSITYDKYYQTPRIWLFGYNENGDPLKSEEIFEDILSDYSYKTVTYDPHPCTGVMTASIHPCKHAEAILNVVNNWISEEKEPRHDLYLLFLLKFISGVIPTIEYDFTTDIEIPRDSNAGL
Outline: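 MBP-PfAtg3 immobilized on a CM5 chip, with MBP on the reference flowcell. Test compound (final 5 μM) or DMSO was mixed with 300 nM His6-PfAtg8CM in PBS pH 7.4 with 0.01% P20, final DMSO 3%, and injected. Binding read as SPR response versus DMSO control. Surface regenerated with 2 M MgCl2 between injections.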

[3] = biological target: T2, PfAtg8^CM (Plasmodium falciparum, UniProt Q8IJK2, C119S/C122S/C32I); assay: Direct binding of 1 to immobilized PfAtg8^CM by SPR; set-up: species or system P. falciparum
T2 sequence (Q8IJK2 1-124 C32I/C119S/C122S): T1 sequence (Q8IJK2 1-124 C32I/C119S/C122S)
Outline: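 SPR direct binding: His12-PfAtg8CM captured on a nickel-preconditioned NTA chip to 3000 RU. Two-fold dilution series of test compound (top 75 μM) injected at 40 μL/min in PBS pH 7.4 with 0.01% P20 and 3% DMSO. Double referencing with interspersed blanks; DMSO calibration curve; binding constants fitted.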

[4] = test system: HC-04 cells; assay: Viability of HC-04 cells; type: cell-based, human; conditions: 30 μM
[5] = test system: human cell lines; conditions: ref PubChem AID: 660872, 685525, and 449705; cited from earlier work
[6] = test system: P. falciparum 3D7-GFP liver stage; assay: In vitro infection of human hepatocytes; type: cell-based; conditions: for decrease in proportion of hepatocytes infected with P. falciparum 3D7-GFP (GFP+/PI−): 72 h post infection
[7] = test system: P. falciparum blood stage; assay: Parasite morphology in blood smears; type: cell-based; conditions: treatment concentration and duration used in the study (50 μM, 5 h)
Outline: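 Asynchronous FCR3 blood-stage culture (25% parasitemia; 37 °C, 2% hematocrit, RPMI with 10% human serum, 3% CO2/5% O2) washed in serum-free starvation medium. Resuspended in complete medium with 50 μM test compound or DMSO, or in starvation medium with DMSO, for 5 h. Morphology viewed by light microscopy at 100× at harvest.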

[8] = test system: P. falciparum 3D7; assay: SYBR green I growth inhibition assay, blood stage; type: cell-based; conditions: Plasmodium falciparum, 3D7, read-out: IC50 in a third experiment
[9] = test system: Plasmodium yoelii liver stage cultures; conditions: screening concentration 10 μM; ref PubChem AID: 602118 and 602156, 18, 19; cited from earlier work
[10] = test system: PfAtg8; assay: Immunoblot analysis of PfAtg8 in P. falciparum blood stage; type: cell-based; conditions: for delipidation of PfAtg8 (immunoblot): 6 hours
[11] = biological target: T3, PfAtg3 (Plasmodium falciparum, UniProt C0H519); assay: Direct binding of protein to immobilized 8 by SPR; set-up: species or system P. falciparum; conditions: data not shown
T3 sequence (C0H519 1-313): T1 sequence (C0H519 1-313 partner)
Outline: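 Test compound captured on a neutravidin-coated SPR flowcell (130 RUs), with a control ligand on the reference flowcell (150 RUs). His6-PfAtg3 injected in duplicate in 10 mM HEPES pH 7.5, 150 mM NaCl, 0.05% P20. Regeneration after each cycle with 20 mM HEPES pH 7.4, 1% w/v SDS.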

Q: Which “effect on conversion of parasite into trophozoite form” value [1] does the source give for `Cn1cnc(N)c2ncnc1-2` [3-methyladenine] here?
A: delay conversion of the parasite into its trophozoite form

Q: With `Cc1ccc(Nc2nc(-c3ccccn3)cs2)cc1` [Compound 1, N-(4-methylphenyl)-4-pyridin-2-yl-1,3-thiazol-2-amine] as the molecule, how does the inhibition at 5 µM [2] read?
A: ≥ 25%

Q: What about the “direct binding to PfAtg8^CM (SPR response)” value [3] of the same molecule?
A: dose-dependent increase in SPR response; also recorded: directly binds to PfAtg8

Q: What about the “cell death in HC-04 cells” value [4] of the same molecule?
A: did not observe cell death

Q: And the “reported cytotoxicity in human cell lines” value [5]?
A: much lower than that of compounds 2 or 3

Q: What about the “intensity of GFP fluorescence in infected hepatocytes” value ([6]; 3 μM and 30 μM) of the same molecule?
A: dose-dependent reduction

Q: What about the “decrease in proportion of hepatocytes infected with P. falciparum 3D7-GFP (GFP+/PI−)” value ([6]; 3 μM) of the same molecule?
A: but not with 3 μM

Q: And the “decrease in proportion of hepatocytes infected with P. falciparum 3D7-GFP (GFP+/PI−)” value ([6]; 30 μM)?
A: ~50%

Q: And the parasite morphology [7]?
A: parasite morphology appeared normal

Q: And the IC50 [8]?
A: 3.3 µM

Q: And the “inhibition of P. yoelii liver stage” value [9]?
A: ≤ 50%

Q: And the “delipidation of PfAtg8 (immunoblot)” value ([10]; 12.5 μM)?
A: dose-dependent increase in delipidation of PfAtg8

Q: What about the “delipidation of PfAtg8 (immunoblot)” value ([10]; 25 μM) of the same molecule?
A: unlipidated PfAtg8 is the predominant species

Q: What about the “PfAtg8 protein levels (immunoblot)” value ([10]; 50 μM (cytocidal, high levels), 5 h, FCR3) of the same molecule?
A: drastic increase in PfAtg8 protein levels

Q: With `CSc1ccccc1C(=O)Nc1nc(-c2ccccn2)cs1` [Compound 2, 2-methylsulfanyl-N-(4-pyridin-2-yl-1,3-thiazol-2-yl)benzamide] as the molecule, how does the inhibition at 5 µM [2] read?
A: ≥ 25%

Q: Which inhibition at 5 µM [2] does the source give for `O=C(Nc1nc(-c2ccccn2)cs1)c1ccccc1Br` [Compound 3, 2-bromo-N-(4-pyridin-2-yl-1,3-thiazol-2-yl)benzamide] here?
A: ≥ 25%

Q: For `Cc1ccc(-c2cc3c(SCC(=O)Nc4cc(C(F)(F)F)ccc4Cl)nccn3n2)cc1` [Compound 4, N-[2-chloro-5-(trifluoromethyl)phenyl]-2-[2-(4-methylphenyl)pyrazolo[1,5-a]pyrazin-4-yl]sulfanylacetamide], which inhibition at 5 µM [2] is on record?
A: ≥ 25%

Q: With `CN(C)c1ccc(N2C(N)=NC(N)=NC2(C)C)cc1` [Compound 5, 1-[4-(dimethylamino)phenyl]-6,6-dimethyl-1,3,5-triazine-2,4-diamine] as the molecule, how does the inhibition at 5 µM [2] read?
A: ≥ 25%

Q: For `Brc1ccc(Nc2nc3ccccc3nc2Nc2ccc(Br)cc2)cc1` [Compound 6, 2-N,3-N-bis(4-bromophenyl)quinoxaline-2,3-diamine], which inhibition at 5 µM [2] is on record?
A: ≥ 25%

Q: Which “binding of recombinant PfAtg3 to immobilized 8” value [11] does the source give for `O=C(CCCC[C@H]1SC[C@H]2NC(=O)N[C@H]21)NCCCCCC(=O)NNCc1ccc(C(=O)Nc2nc(-c3ccccn3)cs2)cc1` [Compound 8, 4-[[2-[6-[5-[(3aR,4R,6aS)-2-Oxo-1,3,3a,4,6,6a-hexahydrothieno[3,4-d]imidazol-4-yl]pentanoylamino]hexanoyl]hydrazinyl]methyl]-N-(4-pyridin-2-yl-1,3-thiazol-2-yl)benzamide] here?
A: did not bind

From article PMC4059259 (Journal of Medicinal Chemistry, 2014)
